In ChEMBL document CHEMBL3414513, “Synthesis and biological evaluation of betulonic acid derivatives as antitumor agents” (Eur J Med Chem, 2015):
The source made the active and inactive calls. No cut-off for these calls is given here.

Columns and labels:
[1] = test system: MGC-803; test: Induction of apoptosis in human MGC803 cells at 10 uM by Annexin V-FITC/propidium iodide staining-based flow cytometric analysis; type: functional, cell-based; details: TDE = time-dependent effect
Summary of the method: (§1)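 MGC-803 cells were treated at 10 µM, with 36 h among the time points; HCPT 10 µM served as positive control. Cells at 1×10^6/mL were washed in cold PBS and resuspended in 500 µL binding buffer. Staining used 5 µL Annexin V-FITC plus 5 µL PI for 20 min in the dark, then flow cytometry. Apoptosis ratio is early plus late apoptotic quadrants.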

[2] = (§2) Cytotoxicity against human PC3 cells after 72 hrs by MTT assay; type: functional, cell-based; details: PC-3, 72 h
Summary of the method: (§3)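 Cells trypsinized at 80-90% confluence, seeded at 2×10^3/well overnight, then given compounds (DMSO stocks diluted in medium) at various concentrations for 72 h at 37 °C. Controls: 0.1% DMSO negative, adriamycin positive. MTT (5 mg/ml) added for 4 h, formazan dissolved in SDS 12 h, A595 read. IC50 from dose-response curves.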

[3] = test system: PC-3; test: as §2; type: functional, cell-based; summary of the method: as §3
[4] = Upregulation of p53 expression in human MGC803 cells at 2.5 to 10 uM after 12 hrs by Western blot analysis; type: functional, cell-based; details: MGC-803
Summary of the method: (§4)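 MGC-803 cells were treated at 2.5, 5 or 10 µM for 12 h, then collected. Western blots were probed with anti-p53 and anti-Bax (1:500 to 1:1000), with β-actin as loading reference.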

[5] = test system: MGC-803; test: Induction of apoptosis in human MGC803 cells assessed as necrotic cells at 5 uM after 12 to 48 hrs by acridine orange/ethidium bromide staining-based fluorescence microscopic analysis; type: functional, cell-based
Summary of the method: (§5)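 MGC-803 cells at 5×10^4 cells/mL were seeded in 6-well plates. Medium was replaced with fresh medium plus 10% FBS containing compound, 5 µM for 12-48 h. Controls: HCPT 10 µM for 48 h, DMSO. Cells were washed with PBS and the coverslip was inverted onto 20 µL AO/EB stain (100 µg/mL). Fluorescence microscopy scored live, early apoptotic, late apoptotic and necrotic nuclei.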

[6] = test system: MCF7; test: Cytotoxicity against human MCF7 cells after 72 hrs by MTT assay; type: functional, cell-based
Summary of the method: as §3, with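 “Cancer lines grown in RPMI 1640 with 10% heat-inactivated FBS, 37 °C, 5% CO2. Cells” for “Cells”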

[7] = test system: MGC-803; test: Selectivity index, ratio of IC50 for mouse NIH/3T3 cells to IC50 for human MGC803 cells; type: functional
Summary of the method: (§6)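 Index is the IC50 in normal NIH3T3 cells divided by the IC50 in each cancer line. […] HCPT and adriamycin were used as positive controls.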

[8] = test system: MGC-803; test: Induction of apoptosis in human MGC803 cells assessed as apoptosis ratio at 10 uM after 36 hrs by Annexin V-FITC/propidium iodide staining-based flow cytometric analysis; type: functional; summary of the method: as §1
[9] = test system: Bcap37; test: Selectivity index, ratio of IC50 for mouse NIH/3T3 cells to IC50 for human Bcap37 cells; type: functional; summary of the method: as §6
[10] = test system: MGC-803; test: Cytotoxicity against human MGC803 cells after 72 hrs by MTT assay; type: functional, cell-based
Summary of the method: as §3, with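 “Cancer lines grown in RPMI 1640 with 10% heat-inactivated FBS, 37 °C, 5% CO2. Cells” for “Cells”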

[11] = test system: MGC-803; test: Induction of apoptosis in human MGC803 cells at 5 uM after 12 to 48 hrs by acridine orange/ethidium bromide staining-based fluorescence microscopic analysis; type: functional, cell-based; summary of the method: as §5
[12] = test system: A-375; test: Selectivity index, ratio of IC50 for mouse NIH/3T3 cells to IC50 for human A375 cells; type: functional; summary of the method: as §6
[13] = test system: MGC-803; test: Induction of apoptosis in human MGC803 cells assessed as activation of caspase-9 using Ac-LEHD-pNA as probe at 2.5 to 10 uM after 12 hrs; type: functional, cell-based
Summary of the method: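 MGC-803 cells were treated at 2.5, 5 or 10 µM for 12 h. Cells were lysed on ice for 25 min and spun at 16000 g for 15 min. Supernatant was mixed with reaction buffer and Ac-LEHD-pNA and incubated at 37 °C for 2-3 h in the dark. A405 was read against a buffer blank.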

[14] = test system: PC-3; test: Selectivity index, ratio of IC50 for mouse NIH/3T3 cells to IC50 for human PC3 cells; type: functional; summary of the method: as §6
[15] = test system: MGC-803; test: Induction of apoptosis in human MGC803 cells assessed as appearance of compact condensed and crescent shaped cells at 5 uM after 12 to 48 hrs by Hoechst 33258 staining-based fluorescence microscopic analysis; type: functional, cell-based
Summary of the method: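 MGC-803 cells (5×10^4 cells/mL, 6-well plates) were treated at 5 µmol/L for 12-48 h in fresh medium with 10% FBS. Controls: HCPT 10 µM for 48 h, DMSO. Cells were fixed in 4% paraformaldehyde for 10 min and stained with Hoechst 33258 for 5 min. Fluorescence microscopy used 350 nm excitation and 460 nm emission.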

[16] = test system: MGC-803; test: Induction of apoptosis in human MGC803 cells assessed as DNA fragmentation at 5 uM after 12 to 48 hrs by TUNEL assay; type: functional, cell-based
Summary of the method: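 MGC-803 cells (5×10^4 cells/mL, 6-well) were exposed at 5 µM for 12-48 h. Controls: HCPT 10 µM for 48 h, DMSO. Colorimetric TUNEL: fixed in 4% paraformaldehyde 40 min, permeabilized on ice, endogenous peroxidase quenched with 0.3% H2O2/methanol 20 min. Then TdT plus biotin-dUTP 60 min at 37 °C, streptavidin-HRP 30 min, DAB 10 min. Brown precipitate scored by light microscopy.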

[17] = test system: MGC-803; test: Induction of apoptosis in human MGC803 cells assessed as activation of caspase-3 using Ac-[…]-pNA as probe at 2.5 to 10 uM after 12 hrs; type: functional, cell-based
Summary of the method: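 MGC-803 cells were treated at 2.5, 5 or 10 µM for 12 h. Cells (1×10^6/mL) were washed in cold PBS, lysed on ice for 25 min and spun at 18000 g for 15 min. Supernatant was mixed with reaction buffer and Ac-[…]-pNA and incubated at 37 °C for 2-3 h in the dark. A405 was read against a lysis/reaction buffer blank.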

[18] = Upregulation of Bax expression in human MGC803 cells at 2.5 to 10 uM after 12 hrs by Western blot analysis; type: functional, cell-based; details: MGC-803; summary of the method: as §4
[19] = test system: MCF7; test: Selectivity index, ratio of IC50 for mouse NIH/3T3 cells to IC50 for human MCF7 cells; type: functional; summary of the method: as §6
[20] = test system: A-375; test: Cytotoxicity against human A375 cells after 72 hrs by MTT assay; type: functional, cell-based
Summary of the method: as §3, with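 “Cancer lines grown in RPMI 1640 with 10% heat-inactivated FBS, 37 °C, 5% CO2. Cells” for “Cells”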

[21] = test system: Bcap37; test: Cytotoxicity against human Bcap37 cells after 72 hrs by MTT assay; type: functional, cell-based
Summary of the method: as §3, with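 “Cancer lines grown in RPMI 1640 with 10% heat-inactivated FBS, 37 °C, 5% CO2. Cells” for “Cells”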

Q: What does the source list for `C=C(C)[C@@H]1CC[C@]2(C(=O)OCCCCN3CCCCC3)CC[C@]3(C)[C@H](CC[C@@H]4[C@@]5(C)CCC(=O)C(C)(C)[C@@H]5CC[C@]43C)[C@@H]12`?
A: Activity [1]: tde; IC50 [2]: 5.6 µM; Activity [3]: Dose-dependent effect; Activity [4]: Active; Activity [5]: inactive; Activity [6]: Dose-dependent effect; IC50 ([6]; MCF7, 72 h): 5.2 µM; Ratio IC50 [7]: 7.38; Activity [8]: 28.33%; Ratio IC50 [9]: 6.33; Activity [10]: Dose-dependent effect; IC50 ([10]; MGC-803, 72 h): 3.6 µM; Activity [11]: Active; Ratio IC50 [12]: 3.41; Activity [13]: Active; Ratio IC50 [14]: 4.75; Activity [15]: Active; Activity [16]: Active; Activity [17]: Active; Activity [18]: Active; Ratio IC50 [19]: 5.11; Activity [20]: Dose-dependent effect; IC50 ([20]; A-375, 72 h): 7.8 µM; Activity [21]: Dose-dependent effect; IC50 ([21]; Bcap37, 72 h): 4.2 µM
